Molecular target: Prothrombin (Homo sapiens, UniProt P00734)
Test: Inhibition of thrombin (unknown origin) using CH3SO2-D-Cha-Gly-Arg-pNA.AcOH as substrate measured every 20 sec for 30 mins in presence of NaCl by UV-Visible spectrophotometric method
Summary of the method: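 Kinetic chromogenic assay at 25 ± 0.2 °C in 0.02 M Hepes, 0.154 M NaCl (Na⁺ for enzyme activation), final DMSO 6.5 %, pH 7.4 ± 0.05. Thrombin about 8-12 nM final, substrate 100 µM final, inhibitor 0.5-10× preliminary IC50. Enzyme added last to premixed substrate and inhibitor, A405 read. Rates gave dose-response IC50, then Ki via Cheng-Prusoff, and ΔG = RTlnKi.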

`N=C(N)c1ccc(CNC(=O)[C@@H]2CCCN2C(=O)CCc2ccccc2)cc1` gave a Ki of 0.72 µM.

Work on `N=C(N)c1ccc(CNC(=O)[C@@H]2CCCN2C(=O)C(F)F)cc1` yielded a Ki of 17.9 µM.

In the case of `N=C(N)c1ccc(CNC(=O)[C@@H]2CCCN2C(=O)NCc2ccccc2)cc1`, the Ki is reported as 14.5 µM.

With `N=C(N)c1ccc(CNC(=O)[C@@H]2CCCN2C(=O)CF)cc1` the Ki was 44 µM.

Work on `N=C(N)c1ccc(CNC(=O)[C@@H]2CCCN2S(N)(=O)=O)cc1` yielded a Ki of 163 µM.

`N=C(N)c1ccc(CNC(=O)[C@@H]2CCCN2S(=O)(=O)C(F)(F)F)cc1` was tested, and the Ki was 7.1 µM.

With `CS(=O)(=O)N1CCC[C@H]1C(=O)NCc1ccc(C(=N)N)cc1` the Ki was 68 µM.

For `CC(=O)N1CCC[C@H]1C(=O)NCc1ccc(C(=N)N)cc1`, the Ki was 68 µM.

Compound `N=C(N)c1ccc(CNC(=O)[C@@H]2CCCN2C(N)=O)cc1` has a Ki of 59 µM.

`CC(C)(C)OC(=O)N1CCC[C@H]1C(=O)NCc1ccc(C(=N)N)cc1` was tested, and the Ki was 11.9 µM.

`N=C(N)c1ccc(CNC(=O)[C@@H]2CCCN2C(=O)OCc2ccccc2)cc1` showed a Ki of 4 µM.

For `N=C(N)c1ccc(CNC(=O)[C@@H]2CCCN2C(=O)C(F)(F)F)cc1`, the Ki was 13.5 µM.

With `CC(C)(C)NC(=O)N1CCC[C@H]1C(=O)NCc1ccc(C(=N)N)cc1` the Ki was 36 µM.

Work on `CCN1CCC[C@H]1C(=O)NCc1ccc(C(=N)N)cc1` yielded a Ki of 250 µM.

`CC(C)(C)CC(=O)N1CCC[C@H]1C(=O)NCc1ccc(C(=N)N)cc1` gave a Ki of 4.2 µM.

Reference: ChEMBL document CHEMBL4041515, “Modulating hydrogen-bond basicity within the context of protein-ligand binding: A case study with thrombin inhibitors that reveals a dominating role for desolvation” (Eur J Med Chem, 2017)
